Laboratory results published in ChEMBL document CHEMBL2424547, “Synthesis and biological analysis of benzazol-2-yl piperazine sulfonamides as 11β-hydroxysteroid dehydrogenase 1 inhibitors” (Bioorg Med Chem Lett, 2013).
Activity calls are given as the source filed them. No cut-off for these calls is given here.

Tests used:
Format in all cases: cell-based
[1] = biological target: T1, 11-beta-hydroxysteroid dehydrogenase type 2 (Homo sapiens) (UniProt P80365); assay: Inhibition of human 11beta-HSD2 expressed in HEK293 cells assessed as [1,2,6,7-3H]-cortisol oxidation to [1,2-3H]-cortisone at 20 uM after 10 mins in presence of NAD+
T1 sequence (whole entry): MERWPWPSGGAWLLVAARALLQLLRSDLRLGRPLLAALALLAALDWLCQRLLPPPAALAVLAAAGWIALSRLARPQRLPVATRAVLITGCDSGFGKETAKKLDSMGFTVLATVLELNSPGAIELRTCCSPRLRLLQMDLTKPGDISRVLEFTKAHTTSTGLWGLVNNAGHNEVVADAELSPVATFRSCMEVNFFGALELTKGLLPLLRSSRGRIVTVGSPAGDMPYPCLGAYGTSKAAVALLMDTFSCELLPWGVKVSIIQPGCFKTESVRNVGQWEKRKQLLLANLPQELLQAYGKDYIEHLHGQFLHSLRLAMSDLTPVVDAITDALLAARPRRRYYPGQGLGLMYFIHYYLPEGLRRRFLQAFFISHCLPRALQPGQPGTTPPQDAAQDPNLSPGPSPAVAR

[2] = biological target: T2, 11-beta-hydroxysteroid dehydrogenase 1 (Homo sapiens, UniProt P28845); assay: Inhibition of human 11beta-HSD1 expressed in HEK293 cells assessed as [1,2-3H]-cortisone reduction […] after 10 mins in presence of NADPH
Summary of the method: (§1)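 Cell-free 11β-HSD1 activity assay. Compounds were first screened at a single 20 µM concentration, and IC50 values were then determined for selected compounds. Values are mean ± SD from at least three independent experiments.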
Target sequence in this assay (P28845 whole entry): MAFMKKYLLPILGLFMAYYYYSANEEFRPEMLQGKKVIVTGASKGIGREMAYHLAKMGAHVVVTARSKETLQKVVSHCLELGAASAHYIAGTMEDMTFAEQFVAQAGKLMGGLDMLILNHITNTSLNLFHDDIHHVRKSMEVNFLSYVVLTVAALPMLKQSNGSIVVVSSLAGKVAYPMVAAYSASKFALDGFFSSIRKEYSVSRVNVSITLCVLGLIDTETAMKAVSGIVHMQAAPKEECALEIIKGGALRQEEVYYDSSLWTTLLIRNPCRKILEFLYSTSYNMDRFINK

[3] = biological target: T2, 11-beta-hydroxysteroid dehydrogenase 1; assay: Inhibition of human 11beta-HSD1 expressed in HEK293 cells assessed as [1,2-3H]-cortisone reduction […] measured as residual activity at 20 uM after 10 mins relative to control in presence of NADPH; summary of the method: as §1
Target sequence in this assay (P28845 whole entry, looked up): as the sequence (P28845 whole entry) above

[4] = biological target: T2, 11-beta-hydroxysteroid dehydrogenase 1; assay: Inhibition of human 11beta-HSD1 expressed in HEK293 cells assessed as [1,2-3H]-cortisone reduction […] measured as residual activity after 10 mins relative to control in presence of NADPH; summary of the method: as §1
Target sequence in this assay (P28845 whole entry, looked up): as the sequence (P28845 whole entry) above

inhibition [1]	IC50 ([2]; read-out: IC50) [µM]	Activity [3] [%]	IC50 ([2]; hek293)	Activity [4] [%]	Structure (SMILES)
inactive	27.2				COc1ccc(S(=O)(=O)N2CCN(c3nc4ccccc4n3C)CC2)cc1[N+](=O)[O-]
inactive	4.2				COc1ccc(S(=O)(=O)N2CCN(c3nc4ccccc4n3C)CC2)cc1
inactive	0.7				Cc1ccc(S(=O)(=O)N2CCN(c3nc4ccccc4n3C)CC2)cc1
inactive		90			Cn1c(N2CCN(S(=O)(=O)c3ccc(C(=O)O)cc3)CC2)nc2ccccc21
inactive		90			Cn1c(N2CCN(S(=O)(=O)c3ccc(C(=O)NO)cc3)CC2)nc2ccccc21
inactive		89			Cc1ccc(S(=O)(=O)N2CCN(c3nc4ccccc4s3)CC2)cc1
inactive		75			Cn1c(N2CCN(S(=O)(=O)c3cccc(C(=O)O)c3)CC2)nc2ccccc21
inactive	4.8				Cn1c(N2CCN(S(=O)(=O)c3ccc(C(C)(C)C)cc3)CC2)nc2ccccc21
inactive	18.5				COc1ccc(S(=O)(=O)N2CCN(c3nc4ccccc4n3C)CC2)cc1OC
inactive		60			Cn1c(N2CCN(S(=O)(=O)c3cccc(C(=O)NO)c3)CC2)nc2ccccc21
inactive		50			Cc1ccc(S(=O)(=O)N2CCN(c3nc4ccccc4[nH]3)CC2)cc1
inactive			ND(Insoluble)	18	CC(C)(C)c1ccc(S(=O)(=O)N2CCN(c3nc4ccccc4o3)CC2)cc1
inactive	6.4				Cn1c(N2CCN(S(=O)(=O)c3ccccc3)CC2)nc2ccccc21
inactive		65			Cc1ccc(C(=O)N2CCN(c3nc4ccccc4[nH]3)CC2)cc1
